Reference: the array DNA melting data of Ke et al. (doi:10.1101/2024.01.08.574731)

What was measured:
[1] = folding enthalpy; higher = less favourable; fluorescence melt of hairpins on a sequencing array, two-state fit; conditions: sodium 0.088 M
Summary of the method: (§1)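 Hairpins were imaged by Cy3 fluorescence on a sequenced MiSeq flow cell with annealed Cy3 and quencher oligos, in 50 mM Na-HEPES pH 8.0, 25 mM NaCl, in 2.5 °C steps up to 60 °C. Bootstrapped two-state fits of normalised signals gave melting temperature and folding enthalpy. Four replicates were combined by inverse variance, and fitted temperatures were raised by 9.35 °C to match UV melts.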

[2] = melting temperature; fluorescence melt of hairpins on a sequencing array, two-state fit, raised by 9.35 °C to match UV melts; conditions: sodium 0.088 M
Summary of the method: as §1

Row | Sequence | folding enthalpy [1] [kcal/mol] | Tm [2] [°C]
1 | GCATCTACGAAAGTATGC (((..(((....)))))) | -20.7 | 34.6
2 | GCTCAACGAAAGTTCAGC (((.(((....))).))) | -23.6 | 37.6
3 | GATCTAATGCTAGATC ((((((....)))))) | -29.5 | 36.5
4 | GATCGGTGCCCCGATC ((((((....)))))) | -29.1 | 57
5 | GATCAAGGAAACCTGATC (((((.(....).))))) | -29.1 | 35.6
6 | GATCGCTAGGGCGATC ((((((....)))))) | -34.8 | 68.2
7 | CAAGCAGAAATGGTTG (((.((....)).))) | -19.3 | 33.6
8 | GTCTAGGGAAACCTAGAC (((((((....))))))) | -40.4 | 56.2
9 | GTGAGTACGAAAGTACAC (((..(((....)))))) | -16.3 | 42.2
10 | GGTGCTCGAAAGAGACC (((.(((....)))))) | -19.4 | 46.5
11 | GGACGGCGAAAGCCCTCC (((.(((....))).))) | -20.5 | 41.4
12 | GATCACTTTGTGATC ((((((...)))))) | -34.2 | 63.1
13 | GCAGAGCGAAAGCTTGGC ((..(((....)))..)) | -18.8 | 49.5
14 | GGACGAGGAAACTCGTTC (.(((((....))))).) | -32.5 | 51.6
15 | GATCTGAGCCAGATC ((((((...)))))) | -41.7 | 47
16 | GAATGCCGAAAGGCTTTC (((.(((....))).))) | -21.7 | 48
17 | GTAGTTGGAAACGATTAC (((.(.(....).).))) | -13.7 | 30.9
18 | GCGAATGTTCGC ((((....)))) | -25.7 | 50.3
19 | GATCGGTTCCCCGATC ((((((....)))))) | -40 | 56.8
20 | GGACTGCGAAAGCAATCC (((.(((....))).))) | -12.7 | 47.8
21 | CGAGACCGGAAACGGTCG (((..(((....)))))) | -23.4 | 57.1
22 | GTCATCACGAAAGTGGAC (((..(((....)))))) | -12.7 | 35.3
23 | GGCTTCGAAAGAAATGCC ((((((....)))..))) | -25.3 | 38.5

Row | Sequence | folding enthalpy [1] [kcal/mol] | Tm [2] [°C]
24 | GTCAGGCGAAAGCCGAC (((.(((....)))))) | -16.5 | 60.6
25 | GCTTTGCGAAAGCAGGGC ((..(((....)))..)) | -20.1 | 47
26 | GATCGTGAAACGATC ((((((...)))))) | -36.8 | 66.8
27 | GATCAGGCACCTGATC ((((((....)))))) | -41.7 | 55.4
28 | GTGGGCACGAAAGTGCAC (((..(((....)))))) | -14.6 | 65.4
29 | GTAGCCCGAAAGGGATAC (((.(((....))).))) | -33.7 | 64.3
30 | GATCCTTAAGAGGATC ((((((....)))))) | -38.1 | 50.9
31 | GAAGTCGAAAGACTTC ((((((....)))))) | -34.2 | 65.7
32 | GGAAGGACGAAAGTCTCC (((..(((....)))))) | -12.8 | 33.1
33 | GTACGGGCGAAAGCCTAC (((..(((....)))))) | -8.32 | 30
34 | CTCCGGAAACGGAG (((((....))))) | -24 | 55.1
35 | GTGTTGCGAAAGCACAC (((.(((....)))))) | -33.8 | 56.3
36 | GCACAGCGAAAGCAGGGC ((.(.((....)).).)) | -25.8 | 62.5
37 | GACTGTGGAAACACAGTC (((((((....))))))) | -37.5 | 66.5
38 | GGCTCTACGAAAGTAGCC (((..(((....)))))) | -17.1 | 40.1
39 | GCCTACGAAAGTAGGGGC ((((((....)))..))) | -14.4 | 61.3
40 | GATCTCTAGGGAGATC ((((((....)))))) | -39.7 | 53.1
41 | GATCGTCCCACGATC ((((((...)))))) | -38.5 | 57.6
42 | GATTCCCGAAAGGGTATC (((.(((....))).))) | -23.4 | 45.6
43 | GAGAATGGAAACATTTTC ((.((((....)))).)) | -14.8 | 29.4
44 | GATCCCAGAGGGGATC ((((((....)))))) | -32.2 | 60.9
45 | GATCAACCTTTGATC ((((((...)))))) | -32.4 | 42
46 | GTACCCGAAAGGGGCTAC ((((((....)))..))) | -14.3 | 41.4

Row | Sequence | folding enthalpy [1] [kcal/mol] | Tm [2] [°C]
47 | GCACTAGGAAACTAGTAC (.(((((....))))).) | -20.8 | 31
48 | GATGATGGAAACATCACC (.(((((....))))).) | -16.3 | 37.3
49 | GACGGCGGAAACGCTGTC (((.(((....))).))) | -37.5 | 64.7
50 | GAGAAGGGAAACCTTCCC (.(((((....))))).) | -15.9 | 34.6
51 | GTGGTCGGAAACGACCGC (.(((((....))))).) | -17.8 | 63
52 | GCTCCCGAAAGGGAGAGC ((((((....)))..))) | -11.8 | 65.8
53 | GTCGTTGGAAACAACGAC (((((((....))))))) | -41.6 | 67.6
54 | GATCATGGAAACATGATC (((((((....))))))) | -35.3 | 56.2
55 | GGGGTCGAAAGACATCCC ((((((....)))..))) | -17.1 | 46.5
56 | GATCTCAAAAGAGATC ((((((....)))))) | -29.8 | 48.5
57 | GCAGAGGGAAACCTCCGC ((.((((....)))).)) | -26 | 44.7
58 | GATCCTAGTCAGGATC ((((((....)))))) | -45.9 | 51.6
59 | GGCCGACGAAAGTCTGCC (((.(((....))).))) | -51.3 | 56.2
60 | GAATACGAAAGTAGATTC ((((((....)))..))) | -20.3 | 29.1
61 | GCCTACGAAAGTAAGGC ((((((....))).))) | -31.3 | 56.9
62 | GATCTCACTCGAGATC ((((((....)))))) | -50.8 | 52.1
63 | GATAGCGGAAACGCTACC (.(((((....))))).) | -12.1 | 40.4
64 | GGACCTGGAAACAGGTCC (((((((....))))))) | -28.2 | 68.7
65 | GCTCAGCGAAAGCACAGC (((..((....))..))) | -14.9 | 39.7
66 | GATCGGCGATCCGATC ((((((....)))))) | -35.3 | 55
67 | GTCCCTCGAAAGAGAGAC (((.(((....))).))) | -23.3 | 46.2
68 | GGCTTGACGAAAGTCGCC (((..(((....)))))) | -14.5 | 55.2
69 | GCTTTAGGAAACTAGAGC (((.(((....))).))) | -31.9 | 35.4

Row | Sequence | folding enthalpy [1] [kcal/mol] | Tm [2] [°C]
70 | GAAAGGCGAAAGCCCTTC (((.(((....))).))) | -13 | 38.8
71 | GGGTAGGGAAACCTGTCC ((..(((....)))..)) | -17.2 | 32.3
72 | GAGTCCGAAAGGAGTCTC ((((((....)))..))) | -25.1 | 54.5
73 | GCCGTCGGAAACGGTGGC (((..((....))..))) | -22 | 51.3
74 | GCTATGCGAAAGCAAAGC (((.(((....))).))) | -36 | 51.6
75 | GCCTTCGCGAAAGCGGGC (((..(((....)))))) | -12.2 | 55.1
76 | GCGATAGGTCGC ((((....)))) | -24.5 | 51.4
77 | GGCAACGAAAGTTCGCC ((((((....))).))) | -22.9 | 51.6
78 | GCCCACGAAAGTGTCGGC ((((((....)))..))) | -19.6 | 48.4
79 | GAAATCGAAAGATTTC ((((((....)))))) | -32.5 | 55.9
80 | GCATCCGAAAGGACCTGC ((((((....)))..))) | -12.9 | 30
81 | GCAACGCGAAAGCGCGGC ((..(((....)))..)) | -14.8 | 48.1
82 | GTTTAAGAAATTAAAC ((((((....)))))) | -16.8 | 32.4
83 | CGTAGACGGAAACGTACG (((..(((....)))))) | -16.7 | 36.9
84 | GCCTCCGGAAACAGAGGC (((((.(....).))))) | -36.5 | 48.7
85 | GGTGTCGAAAGACAACC ((((((....))).))) | -26.1 | 55.7
86 | GCGAGCGCTCGC ((((....)))) | -46.8 | 65
87 | GATCTAGCCCTAGATC ((((((....)))))) | -37 | 45.6
88 | GCCTACTCGAAAGAGGGC (((..(((....)))))) | -26.4 | 44.1
89 | GGTCGAGAAATCGACC ((((((....)))))) | -40 | 66.2
90 | GGTCTGCGAAAGCATACC (((.(((....))).))) | -22.1 | 49.4
91 | GTCCTCGAAAGAGATGAC ((((((....)))..))) | -16.2 | 33.4
92 | GGCTGCCGAAAGGCGCC (((.(((....)))))) | -18.9 | 68.3
